# Source: PubChem BioAssay AID588687 (Southern Research Specialized Biocontainment Screening …, 2011)
# Activity calls are given as the source filed them.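 How the source made its calls: active means inhibition of 30% or more at any tested concentration; inactive means the rest.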
# System: M18 aspartyl aminopeptidase (Plasmodium falciparum 3D7)
# Assay: PfM18AAP inhibitors, dose response, counter-screen for PfM1 aminopeptidase inhibitor project, biochemical, QFRET fluorogenic substrate (AID 588687)
# Details: recombinant PfM18AAP, H-Glu-NHMec fluorogenic cleavage; series mostly up to 100 µM
# Summary of the method: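 Assay system – recombinant P. falciparum PFM18AAP enzyme · Medium – pH 7.5 Tris-HCl plus 2 mM CoCl2 · Also added – 0.1 mM H-Glu-NHMec substrate · Schedule – enzyme reaction with compounds 90 min at room temperature · Measured by – fluorescence of released leaving group, excitation 370 nm, emission 460 nm · Read-out – % inhibition of enzyme activity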
row,Structure (SMILES),outcome
1,CC[C@H](C)[C@H](NS(=O)(=O)c1ccc(Br)s1)C(=O)NCc1ccc(C(F)(F)F)cc1,inactive
2,CC[C@H](C)[C@H](NS(=O)(=O)c1ccc(Br)s1)C(=O)O,inactive
3,CC(C)(C)c1ccc(-c2ccc(S(=O)(=O)N3CCC(C(=O)NCc4ccc5c(c4)OCO5)CC3)s2)cc1,inactive
4,O=C(NCc1ccc2c(c1)OCO2)C1CCN(S(=O)(=O)c2ccc(-c3cccc(F)c3)s2)CC1,inactive
5,O=C(NCc1ccc2c(c1)OCO2)C1CCN(S(=O)(=O)c2ccc(-c3cncc4ccccc34)s2)CC1,inactive
6,O=C(NCc1ccc2c(c1)OCO2)C1CCN(S(=O)(=O)c2ccc(-c3ccccc3)s2)CC1,inactive
7,CN(C)c1ccc(CNC(=O)C2CCN(S(=O)(=O)c3ccc(Br)s3)CC2)cc1,inactive
8,CC[C@H](C)[C@H](NC(=O)c1ccc([N+](=O)[O-])cc1)C(=O)NCc1ccccc1,inactive
9,CC(=O)Nc1cccc(-c2ccc(S(=O)(=O)N3CCC(C(=O)NCc4ccc5c(c4)OCO5)CC3)s2)c1,inactive
10,CC[C@H](C)[C@H](NC(=O)c1ccc([N+](=O)[O-])cc1)C(=O)NCc1ccc(F)cc1,inactive
11,O=C(NCc1ccc2c(c1)OCO2)C1CCN(S(=O)(=O)c2ccc(-c3ccc(F)cc3)s2)CC1,inactive
12,COc1ccc(-c2ccc(S(=O)(=O)N3CCC(C(=O)NCc4ccc5c(c4)OCO5)CC3)s2)cc1,inactive
13,CC[C@H](C)[C@H](NS(=O)(=O)c1ccc(Br)s1)C(=O)NCc1ccc(F)cc1,inactive
14,CC[C@H](C)[C@H](NC(=O)c1ccc([N+](=O)[O-])cc1)C(=O)NCc1ccc(C(F)(F)F)cc1,inactive
15,CC[C@H](C)[C@H](NC(=O)c1ccc(C(C)(C)C)cc1)C(=O)NCc1ccc(C(F)(F)F)cc1,inactive
16,COc1cccc(-c2ccc(S(=O)(=O)N3CCC(C(=O)NCc4ccc5c(c4)OCO5)CC3)s2)c1,inactive
17,CC[C@H](C)[C@H](NS(=O)(=O)c1cccs1)C(=O)NCc1ccc(F)cc1,inactive
